Data taken from ChEMBL document CHEMBL1141378, “Structures of steroidal alkaloid oligoglycosides, robeneosides A and B, and antidiabetogenic constituents from the Brazilian medicinal plant Solanum lycocarpum” (2007).

Columns and labels:
Rattus norvegicus [1] = experiment: Inhibition of increase in serum glucose level in sucrose-loaded Wistar rat at 125 mg/kg, po after 0.5 hrs; format: functional
How it was run: (§1)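 Male Wistar rats (about 130-150 g) fasted 20-24 h, water allowed. Test sample suspended in 5% acacia solution, given orally at 10 mL/kg; controls get vehicle. Thirty minutes later, 20% (w/v) sucrose at 5 mL/kg po (water for the normal group). Serum taken 0.5, 1 and 2 h after loading; glucose measured by glucose-oxidase method. Means ± SEM; one-way ANOVA with Dunnett's test.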

Rattus norvegicus [2] = experiment: Inhibition of increase in serum glucose level in sucrose-loaded Wistar rat at 125 mg/kg, po after 1 hr; format: functional; how it was run: as §1
Rattus norvegicus [3] = experiment: Inhibition of increase in serum glucose level in sucrose-loaded Wistar rat at 125 mg/kg, po after 2 hrs; format: functional; how it was run: as §1
Rattus norvegicus [4] = experiment: Inhibition of increase in serum glucose level in sucrose-loaded Wistar rat at 500 mg/kg, po after 0.5 hrs; format: functional; how it was run: as §1
Rattus norvegicus [5] = experiment: Inhibition of increase in serum glucose level in sucrose-loaded Wistar rat at 500 mg/kg, po after 1 hr; format: functional; how it was run: as §1
Rattus norvegicus [6] = experiment: Inhibition of increase in serum glucose level in sucrose-loaded Wistar rat at 500 mg/kg, po after 2 hrs; format: functional; how it was run: as §1
Rattus norvegicus [7] = experiment: Inhibition of increase in serum glucose level in sucrose-loaded Wistar rat at 50 mg/kg, po after 2 hrs; format: functional; how it was run: as §1
Rattus norvegicus [8] = experiment: Inhibition of increase in serum glucose level in sucrose-loaded Wistar rat at 100 mg/kg, po after 2 hrs; format: functional; how it was run: as §1
Mus musculus [9] = experiment: Suppression of gastric emptying in CMC-Na-loaded mouse at 25 mg/kg, po after 30 mins; format: functional, Stomach
How it was run: (§2)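 Male ddY mice (about 30-32 g) fasted 20-24 h, dosed orally in 5% acacia (10 mL/kg) 30 min before an intragastric meal of 1.5% CMC-Na with 0.05% phenol red (0.5 mL/mouse). Killed 30 min later; stomach homogenized in 0.1 M NaOH, TCA-deproteinized, alkalinized, read at 560 nm. Emptying % calculated against mice killed immediately after the meal. Means ± SEM, Dunnett's test.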

Mus musculus [10] = experiment: Suppression of gastric emptying in CMC-Na-loaded mouse at 50 mg/kg, po after 30 mins; format: functional, Stomach; how it was run: as §2
Rattus norvegicus [11] = experiment: Inhibition of increase in serum glucose level in sucrose-loaded Wistar rat at 25 mg/kg, po after 0.5 hrs; format: functional; how it was run: as §1
Rattus norvegicus [12] = experiment: Inhibition of increase in serum glucose level in sucrose-loaded Wistar rat at 50 mg/kg, po after 0.5 hrs; format: functional; how it was run: as §1
Rattus norvegicus [13] = experiment: Inhibition of increase in serum glucose level in sucrose-loaded Wistar rat at 100 mg/kg, po after 0.5 hrs; format: functional; how it was run: as §1
Rattus norvegicus [14] = experiment: Inhibition of increase in serum glucose level in sucrose-loaded Wistar rat at 25 mg/kg, po after 1 hr; format: functional; how it was run: as §1
Rattus norvegicus [15] = experiment: Inhibition of increase in serum glucose level in sucrose-loaded Wistar rat at 50 mg/kg, po after 1 hr; format: functional; how it was run: as §1
Rattus norvegicus [16] = experiment: Inhibition of increase in serum glucose level in sucrose-loaded Wistar rat at 100 mg/kg, po after 1 hr; format: functional; how it was run: as §1
Rattus norvegicus [17] = experiment: Inhibition of increase in serum glucose level in sucrose-loaded Wistar rat at 25 mg/kg, po after 2 hrs; format: functional; how it was run: as §1
Rattus norvegicus [18] = experiment: Inhibition of increase in serum glucose level in sucrose-loaded Wistar rat at 12.5 mg/kg, po after 0.5 hrs; format: functional; how it was run: as §1
Rattus norvegicus [19] = experiment: Inhibition of increase in serum glucose level in sucrose-loaded Wistar rat at 12.5 mg/kg, po after 1hr; format: functional; how it was run: as §1
Rattus norvegicus [20] = experiment: Inhibition of increase in serum glucose level in sucrose-loaded Wistar rat at 12.5 mg/kg, po after 2 hrs; format: functional; how it was run: as §1

Row | SMILES | Activity (Rattus norvegicus [1]) | Activity (Rattus norvegicus [2]) | Activity (Rattus norvegicus [3]) | Activity (Rattus norvegicus [4]) | Activity (Rattus norvegicus [5]) | Activity (Rattus norvegicus [6]) | Activity (Rattus norvegicus [7]) | Activity (Rattus norvegicus [8]) | Activity (Mus musculus [9]) | Activity (Mus musculus [10]) | Activity (Rattus norvegicus [11]) | Activity (Rattus norvegicus [12]) | Activity (Rattus norvegicus [13]) | Activity (Rattus norvegicus [14]) | Activity (Rattus norvegicus [15]) | Activity (Rattus norvegicus [16]) | Activity (Rattus norvegicus [17]) | Activity (Rattus norvegicus [18]) | Activity (Rattus norvegicus [19]) | Activity (Rattus norvegicus [20])
1 | CN(C)C(=N)NC(=N)N [METFORMIN] | 134.8 mg/dL | 136 mg/dL | 115.5 mg/dL | 113.1 mg/dL | 105.6 mg/dL | 119.8 mg/dL |  |  |  |  |  |  |  |  |  |  |  |  |  | 
2 | C[C@@H]1CC[C@@]2(NC1)O[C@H]1C[C@H]3[C@@H]4CC=C5C[C@@H](O[C@@H]6O[C@H](CO)[C@@H](O[C@@H]7O[C@@H](C)[C@H](O)[C@@H](O)[C@H]7O)[C@H](O)[C@H]6O[C@@H]6O[C@@H](C)[C@H](O)[C@@H](O)[C@H]6O)CC[C@]5(C)[C@H]4CC[C@]3(C)[C@H]1[C@@H]2C [SOLAMARGINE] |  |  |  |  |  |  | 118.7 mg/dL | 122.3 mg/dL | 73.7% | 58.4% | 141.7 mg/dL | 124.3 mg/dL | 118.5 mg/dL | 139.9 mg/dL | 117.1 mg/dL | 116.6 mg/dL | 133.7 mg/dL |  |  | 
3 | C[C@@H]1CC[C@@]2(NC1)O[C@H]1C[C@H]3[C@@H]4CC=C5C[C@@H](O[C@@H]6O[C@H](CO)[C@H](O)[C@H](O[C@@H]7O[C@H](CO)[C@@H](O)[C@H](O)[C@H]7O)[C@H]6O[C@@H]6O[C@@H](C)[C@H](O)[C@@H](O)[C@H]6O)CC[C@]5(C)[C@H]4CC[C@]3(C)[C@H]1[C@@H]2C [SOLASONINE] |  |  |  |  |  |  | 135.4 mg/dL | 121.9 mg/dL | 75.4% | 74.8% | 158.8 mg/dL | 132.7 mg/dL | 124.7 mg/dL | 157.6 mg/dL | 136.7 mg/dL | 122.4 mg/dL | 129.5 mg/dL |  |  | 
4 | CCCCNC(=O)NS(=O)(=O)c1ccc(C)cc1 [TOLBUTAMIDE] |  |  |  |  |  |  |  |  |  |  | 138.1 mg/dL |  |  | 106.3 mg/dL |  |  | 99.5 mg/dL | 152.6 mg/dL | 130.5 mg/dL | 114.9 mg/dL
